Drawing on ChEMBL document CHEMBL2380248, “Matrix metalloproteinase inhibitors based on the 3-mercaptopyrrolidine core” (J Med Chem, 2013), this text covers Ki for 14 molecules.

Holding throughout (conditions): read-out: Ki(app)
One test has as its target T1, Matrilysin (Homo sapiens, UniProt P09237).
T1 sequence (P09237 whole entry): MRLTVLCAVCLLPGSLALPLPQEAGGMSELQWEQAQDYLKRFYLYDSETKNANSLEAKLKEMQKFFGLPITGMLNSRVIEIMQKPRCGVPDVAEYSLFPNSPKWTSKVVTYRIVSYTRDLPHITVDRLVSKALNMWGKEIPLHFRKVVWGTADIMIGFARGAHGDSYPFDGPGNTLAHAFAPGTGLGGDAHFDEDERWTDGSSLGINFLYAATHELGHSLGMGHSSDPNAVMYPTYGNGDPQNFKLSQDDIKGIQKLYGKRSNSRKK
The experiment in a line: Inhibition of MMP-7 (unknown origin) using Mca-PLGLDpa-AR-NH2 as substrate preincubated for 30 mins by fluorescence assay. A digest of the protocol: (§1)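 Fluorogenic assay at 25°C in 50 mM HEPES pH 7.5, 10 mM CaCl2, 200 mM NaCl, 0.01% Brij-35, 5 μM TCEP. Inhibitor in DMSO preincubated 30 min with enzyme (0.2–7 nM), then started with Mca-PLGLDpa-AR-NH2 (4 μL of […] in 50% DMSO); product release followed at λex 328/λem 393 nm.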

The target of another test is T2, Interstitial collagenase (Homo sapiens, UniProt P03956).
T2 sequence (P03956 whole entry): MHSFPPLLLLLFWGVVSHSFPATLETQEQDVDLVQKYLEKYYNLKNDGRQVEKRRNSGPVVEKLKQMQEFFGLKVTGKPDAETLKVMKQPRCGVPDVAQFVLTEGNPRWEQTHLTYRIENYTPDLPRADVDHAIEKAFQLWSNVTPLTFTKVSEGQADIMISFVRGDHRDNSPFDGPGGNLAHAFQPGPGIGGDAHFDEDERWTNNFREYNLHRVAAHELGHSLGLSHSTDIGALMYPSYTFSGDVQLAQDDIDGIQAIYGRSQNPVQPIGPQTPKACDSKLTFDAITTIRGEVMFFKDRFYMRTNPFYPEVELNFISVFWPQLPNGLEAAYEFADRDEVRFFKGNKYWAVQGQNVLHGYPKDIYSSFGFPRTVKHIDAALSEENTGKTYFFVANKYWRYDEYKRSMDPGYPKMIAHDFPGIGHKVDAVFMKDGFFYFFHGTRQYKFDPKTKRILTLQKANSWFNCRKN
Kind of test: Inhibition of MMP-1 (unknown origin) using Mca-PLGLDpa-AR-NH2 as substrate preincubated for 30 mins by fluorescence assay. A digest of the protocol: as §1

Test [1] addresses Matrix metalloproteinase-14 (Homo sapiens, UniProt P50281). Kind of test: Inhibition of MMP-14 (unknown origin) using Mca-PLGLDpa-AR-NH2 as substrate preincubated for 30 mins by fluorescence assay. A digest of the protocol:
as §1

The target of test [2] is Matrix metalloproteinase-9 (Homo sapiens, UniProt P14780). Kind of test: Inhibition of MMP-9 (unknown origin) using Mca-PLGLDpa-AR-NH2 as substrate preincubated for 30 mins by fluorescence assay. An outline of the steps:
as §1

The next test addresses Stromelysin-1 (Homo sapiens, UniProt P08254). The experiment in a line: Inhibition of MMP-3 (unknown origin) using Mca-PLGLDpa-AR-NH2 as substrate preincubated for 30 mins by fluorescence assay. An outline of the steps: as §1
For test [3], the target named is 72 kDa type IV collagenase (Homo sapiens, UniProt P08253). The experiment in a line: Inhibition of MMP-2 (unknown origin) using Mca-PLGLDpa-AR-NH2 as substrate preincubated for 30 mins by fluorescence assay. An outline of the steps: as §1
72 kDa type IV collagenase, sequence (P08253 whole entry): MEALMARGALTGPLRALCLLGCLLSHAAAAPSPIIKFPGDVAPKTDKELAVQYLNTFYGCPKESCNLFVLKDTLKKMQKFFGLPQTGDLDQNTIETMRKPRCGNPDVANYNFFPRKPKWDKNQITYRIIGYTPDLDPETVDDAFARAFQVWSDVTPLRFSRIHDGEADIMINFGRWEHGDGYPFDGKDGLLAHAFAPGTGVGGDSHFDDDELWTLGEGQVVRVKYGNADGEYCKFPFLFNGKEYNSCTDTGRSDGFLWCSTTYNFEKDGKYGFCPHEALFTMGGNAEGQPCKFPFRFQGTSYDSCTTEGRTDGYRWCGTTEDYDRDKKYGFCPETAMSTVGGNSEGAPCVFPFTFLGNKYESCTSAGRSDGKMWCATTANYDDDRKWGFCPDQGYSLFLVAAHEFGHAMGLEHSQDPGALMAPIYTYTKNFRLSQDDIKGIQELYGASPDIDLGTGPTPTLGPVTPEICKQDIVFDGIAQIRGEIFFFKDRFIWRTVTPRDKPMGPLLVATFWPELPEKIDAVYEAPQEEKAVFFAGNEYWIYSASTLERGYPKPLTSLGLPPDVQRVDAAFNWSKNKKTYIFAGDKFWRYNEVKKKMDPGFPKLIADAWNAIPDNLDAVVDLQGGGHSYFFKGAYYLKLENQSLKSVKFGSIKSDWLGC
The target of the next test is Collagenase 3 (Homo sapiens, UniProt P45452). Kind of test: Inhibition of MMP-13 (unknown origin) using Mca-PLGLDpa-AR-NH2 as substrate preincubated for 30 mins by fluorescence assay. A digest of the protocol: as §1

Molecules are shown by their SMILES.

Stromelysin-1, sequence (P08254 whole entry): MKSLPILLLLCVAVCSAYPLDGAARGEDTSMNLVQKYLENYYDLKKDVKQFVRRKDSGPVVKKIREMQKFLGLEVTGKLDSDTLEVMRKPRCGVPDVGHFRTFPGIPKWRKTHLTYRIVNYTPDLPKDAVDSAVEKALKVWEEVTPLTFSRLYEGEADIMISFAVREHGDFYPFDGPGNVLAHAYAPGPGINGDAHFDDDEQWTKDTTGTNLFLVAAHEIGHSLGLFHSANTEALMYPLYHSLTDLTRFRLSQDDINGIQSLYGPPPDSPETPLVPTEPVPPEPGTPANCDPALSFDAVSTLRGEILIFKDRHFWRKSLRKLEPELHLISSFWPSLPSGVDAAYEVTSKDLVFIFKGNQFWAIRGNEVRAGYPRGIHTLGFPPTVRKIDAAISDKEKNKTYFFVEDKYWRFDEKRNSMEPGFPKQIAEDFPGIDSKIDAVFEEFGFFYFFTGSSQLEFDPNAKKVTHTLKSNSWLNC
Matrix metalloproteinase-9, sequence (P14780 whole entry): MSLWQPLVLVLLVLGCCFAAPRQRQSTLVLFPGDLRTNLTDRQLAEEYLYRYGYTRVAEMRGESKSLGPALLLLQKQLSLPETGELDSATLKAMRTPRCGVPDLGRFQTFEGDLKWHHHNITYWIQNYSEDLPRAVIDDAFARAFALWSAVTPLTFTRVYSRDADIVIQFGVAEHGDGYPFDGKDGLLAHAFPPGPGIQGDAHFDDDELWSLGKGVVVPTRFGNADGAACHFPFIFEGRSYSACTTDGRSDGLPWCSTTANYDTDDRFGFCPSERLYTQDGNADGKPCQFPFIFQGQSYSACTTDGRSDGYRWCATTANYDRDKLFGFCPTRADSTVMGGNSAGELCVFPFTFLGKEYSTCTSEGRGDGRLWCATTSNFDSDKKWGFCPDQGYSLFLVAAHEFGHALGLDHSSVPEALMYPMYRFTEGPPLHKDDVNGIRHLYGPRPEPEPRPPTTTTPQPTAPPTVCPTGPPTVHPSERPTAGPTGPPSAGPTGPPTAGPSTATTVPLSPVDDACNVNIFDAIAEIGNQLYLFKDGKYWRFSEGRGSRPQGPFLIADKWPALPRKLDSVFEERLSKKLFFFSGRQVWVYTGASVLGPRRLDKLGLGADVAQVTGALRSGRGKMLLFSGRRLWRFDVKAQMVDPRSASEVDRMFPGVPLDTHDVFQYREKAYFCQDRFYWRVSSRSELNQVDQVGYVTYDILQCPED

Consider `CNC(=O)[C@H](Cc1ccccc1)NC(=O)[C@@H](CC(C)C)S[C@H]1CN(C(C)=O)C[C@H]1S` (mixture of isomers), for which the Ki on Matrilysin amounted to 0.091 µM; at Interstitial collagenase, 0.099 µM; in test [1] it was 0.0062 µM; in test [2] it was 0.0057 µM; at Stromelysin-1, 0.99 µM; in test [3], 0.014 µM.
As for `O=C(N[C@H]1CCC[C@@H]1S)c1ccc(Oc2ccccc2)cc1` (racemic), the Ki is 5.7 µM at Matrilysin; more than 200 µM on Interstitial collagenase; 28 µM on Collagenase 3; more than 25 µM in test [1]; 4.3 µM in test [2]; more than 200 µM on Stromelysin-1. Also, the Ki in test [3] came to 5.7 µM.
On to `O=S(=O)(N[C@@H]1CCC[C@@H]1S)c1ccc(Oc2ccccc2)cc1` (racemic), for which the Ki on Matrilysin was more than 20 µM; at Interstitial collagenase, more than 100 µM; on Collagenase 3, 0.2 µM; in test [1], 0.41 µM; in test [2] it was 0.97 µM; in test [3], 0.81 µM.
For `CNC(=O)[C@H](Cc1ccccc1)NC(=O)[C@@H](CC(C)C)S[C@H]1CN(C(=O)CCCN2C(=O)c3ccccc3C2=O)C[C@H]1S` (mixture of isomers), the Ki at Matrilysin turned out to be 0.012 µM; at Interstitial collagenase, 0.075 µM; in test [1] it was 0.006 µM; in test [2] it was 0.0039 µM; at Stromelysin-1, 0.031 µM; in test [3], 0.0085 µM.
For the molecule `O=S(=O)(N[C@H]1CNC[C@@H]1S)c1ccc(Oc2ccccc2)cc1`, the figures for the Ki at Matrilysin and at Interstitial collagenase were more than 200 µM and 50 µM, respectively.
Consider `O=S(=O)(N[C@@H]1CNC[C@H]1S)c1ccc(Oc2ccccc2)cc1`, for which the Ki at Matrilysin stood at 4.1 µM; on Interstitial collagenase it was 6.3 µM.
Take `O=S(=O)(N[C@H]1CCC[C@@H]1S)c1ccc(-c2ccccc2)cc1` (racemic): the Ki on Interstitial collagenase was 10 µM; at Collagenase 3, 0.23 µM; in test [1], 1.2 µM; in test [2], 0.63 µM; at Stromelysin-1, 10 µM; in test [3], 0.24 µM.
In the case of `CN([C@H]1CN(C(N)=O)C[C@@H]1S)S(=O)(=O)c1ccc(Oc2ccccc2)cc1` (racemic), the Ki on Matrilysin was more than 25 µM; in test [2], 0.0011 µM.
For the molecule `CNC(=O)[C@H](Cc1ccccc1)NC(=O)[C@@H](CC(C)C)S[C@H]1CN(C(=O)CN2C(=O)c3ccccc3C2=O)C[C@H]1S` (mixture of isomers), the Ki worked out at 0.05 µM at Matrilysin; 0.11 µM on Interstitial collagenase; 0.07 µM in test [1]; 0.0049 µM in test [2]; 0.3 µM at Stromelysin-1; 0.017 µM in test [3].
On to `O=S(=O)(N[C@@H]1CCC[C@H]1S)c1ccc(Oc2ccccc2)cc1`, for which the Ki at Matrilysin is 36 µM; on Collagenase 3, 0.01 µM; in test [1], 0.01 µM; in test [2], 0.042 µM; on Stromelysin-1, more than 100 µM; in test [3], 0.067 µM.
Take `CNC(=O)[C@H](Cc1ccccc1)NC(=O)[C@@H](CC(C)C)S[C@H]1CNC[C@H]1S` (mixture of isomers): the Ki on Matrilysin was found to be 0.23 µM; on Interstitial collagenase it was 0.26 µM; in test [1] it was 0.31 µM; in test [2], 0.0053 µM; on Stromelysin-1 it was 4.1 µM; in test [3] it was 0.2 µM.
Consider `O=S(=O)(N[C@H]1CNC[C@@H]1S)c1ccc(Oc2ccccc2)cc1` (racemic), for which the Ki is more than 25 µM on Matrilysin and 25 µM at Interstitial collagenase.
Consider `CNC(=O)[C@H](Cc1ccccc1)NC(=O)[C@@H](CC(C)C)S[C@H]1CN(C(=O)CCCCCN2C(=O)c3ccccc3C2=O)C[C@H]1S` (mixture of isomers), for which the Ki turned out to be 0.011 µM at Matrilysin; 0.052 µM on Interstitial collagenase; 0.007 µM in test [1]; 0.00098 µM in test [2]; 0.0019 µM at Stromelysin-1; 0.0017 µM in test [3].
Consider `O=S(=O)(N[C@H]1CCC[C@H]1S)c1ccc(Oc2ccccc2)cc1`, for which the Ki on Matrilysin was more than 100 µM; at Collagenase 3, 0.16 µM; in test [1], 0.068 µM; in test [2], 0.28 µM; in test [3], 0.43 µM.
